In the library only some 1.6% were active in any assay of this set; here they are far more common.
UHRF1 binding: UHRF1 methyl-DNA binding inhibition; Q96T88; UHRF1 binding to methylated oligo, TR-FRET; inhibition, % at 4.4 µM; 370,000 compounds, 0.75% hits; AID 687016; in the data active = inhibition above about 21%;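 note: UHRF1 SRA domain binding a hemimethylated CpG hairpin DNA probe; 0% = median of test compound wells and 100% = reference inhibitor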
TDP2 inh: blocks human TDP2 phosphodiesterase activity | O95551 | recombinant TDP2, T5PNP hydrolysis, p-nitrophenol absorbance 415 nm | inhibition, % at 12.8 µM | 370,000 compounds, 0.34% hits | AID 720702;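 active = inhibition above the mean of all tested compounds plus 3 SD, set per campaign, cut at about 25% in these data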;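 note: 0% = DMSO with enzyme and 100% = buffer with substrate but no TDP2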
Target sequence (O95551 whole entry, looked up): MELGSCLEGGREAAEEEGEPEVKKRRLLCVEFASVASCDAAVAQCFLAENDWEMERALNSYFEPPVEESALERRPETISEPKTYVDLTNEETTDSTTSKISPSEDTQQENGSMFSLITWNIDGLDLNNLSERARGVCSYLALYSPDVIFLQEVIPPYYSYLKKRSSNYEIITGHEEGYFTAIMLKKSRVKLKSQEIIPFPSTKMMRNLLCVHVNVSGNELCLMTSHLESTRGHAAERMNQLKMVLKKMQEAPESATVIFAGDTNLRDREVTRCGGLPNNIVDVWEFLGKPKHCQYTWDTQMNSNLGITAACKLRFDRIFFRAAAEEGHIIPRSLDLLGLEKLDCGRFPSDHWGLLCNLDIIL
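System – recombinant human TDP2 · Quantity – TDP2 enzyme at 120 nM final · Doses – single concentration, 12.8 µM nominal, with 1% DMSO · Incubation – 2 h at 37 °C · Measured by – epi absorbance of p-nitrophenol freed from T5PNP by hydrolysis · Read-out – % inhibition relative to enzyme-containing and enzyme-free wells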
LEDGF integ inh: blocks HIV-1 LEDGF/p75-dependent DNA integration. TR-FRET IN-LEDGF/p75 DNA integration, Eu/Cy5. inhibition, % at 3.7 µM. 370,000 compounds, 0.64% hits. AID 743269;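 active = inhibition above the screen-wide mean plus 3 SD, cut at about 13% in these data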;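 note: signal is the Cy5 over europium emission ratio at 671 and 618 nm; 0% = plate median of compound wells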
MBD2 DNA inh: MBD2-methylated oligo binding inhibition; TR-FRET, MBD2 binding to methylated oligonucleotide; inhibition, % at 4.4 µM; 370,000 compounds, 0.31% hits; AID 686964; in the data active = inhibition above about 13%
The depositor's hits bear a star.

SMILES	UHRF1 binding	TDP2 inh	LEDGF integ inh	MBD2 DNA inh
CCOc1ccccc1CNC(=O)c1nn(C)c2c1CS(=O)(=O)c1ccccc1-2	25.6*	-13.7	2.5	4.3
CCn1c(COc2ccc(=O)n(-c3ccccc3)n2)nnc1SCc1cccc(OC)c1	0.1	7.8	-0.3	1.4
COCCOC(=O)C1=C(C)N(c2ccccc2)C(=S)NC1c1ccccc1C(F)(F)F (stereo not given)	-0.5	3.4	0.4	0.9
CCCCn1c(=O)[nH]c2nc3cc(NC(C)=O)ccc3nc2c1=O	44.7*	4.0	-3.1	-0.9
N#Cc1ccc(-c2csc(NC3=NCCCCC3)n2)cc1	39.4*	4.6	0.8	2.6
N#CC1=C(S)N(c2ccccc2)C(c2ccc(-c3cc(Cl)ccc3Cl)o2)NC1=O (stereo not given)	-1.7	-5.8	-2.3	3.9
O=C(Nc1ccccc1)/C(=C/c1ccc2c(c1)OCO2)NC(=O)c1ccco1	21.4*	-0.8	-0.8	8.5
Cn1c(=O)c2c(nc(N3CCc4ccccc4C3)n2Cc2ccccc2F)n(C)c1=O	-0.6	4.0	-1.1	-1.8
CC(=O)Nc1c(C(=O)Nc2ccc3c(c2)OCO3)oc2ccccc12	-1.0	-15.8	-6.3	-2.1
COc1ccccc1OCc1ccc(C(=O)N(C)c2ccccc2)o1	24.6*	-0.4	1.6	4.0
COC(=O)C1=C(C)N(c2ccccc2)C(=S)NC1c1ccccc1C(F)(F)F (stereo not given)	44.0*	-8.0	-5.9	-1.9
O=C1Nc2ccc(Br)cc2/C1=C/C(=O)c1ccccc1	-1.3	10.0	-0.1	-7.9
CC1=NOC(=O)/C1=C\c1ccc(-c2ccc(Cl)c(C(=O)O)c2)o1	28.3*	-18.9	7.0	4.7
CCOc1ccc(CCNC(=O)CN2C(=O)CCSc3ccccc32)cc1OCC	-0.9	-0.6	-6.4	0.0
C[C@@H]1CN([C@@H](C)CO)C(=O)c2cc(C#CC3CCCCC3)cnc2O[C@@H]1CN(C)S(=O)(=O)c1ccc(F)cc1	21.5*	-8.0	3.0	11.3
CC(=O)Nc1cc(OC(C)=O)c2nonc2c1OC(C)=O	15.3	98.2*	39.2*	18.6*
O=C(c1cccs1)N1CCN(Cc2ccccn2)CC1	23.9*	17.0	9.8	10.6
NC(=O)c1ncn([C@@H]2O[C@H](CNCc3cccc4c3sc3ccccc34)[C@@H](O)[C@H]2O)n1	21.5*	-3.9	-2.2	8.6
COc1ccc(C(=O)OCC(=O)c2ccc3c(c2)NC(=O)CO3)cc1OC	58.5*	-4.3	2.7	-3.0
COc1cc(C(=S)N2CCOCC2)ccc1OC(=O)c1ccc(Br)cc1	-1.3	-6.9	-2.5	2.3
O=C(/C(=C/O)N=Nc1ccc(Cl)cc1)c1ccncc1	-5.0	-9.0	2.7	-6.5
C[C@H]1CN([C@@H](C)CO)C(=O)c2cc(C#CCC3CCCC3)cnc2O[C@@H]1CN(C)C(=O)CC1CC1	21.7*	1.7	3.3	5.0
O=C(/C(=C(\[O-])c1ccccc1)[n+]1ccc2ccccc2c1)c1ccc(Cl)cc1	24.8*	-3.9	0.1	1.7
CC1CCN(C(=O)c2ccc3c(c2)OCCO3)CC1	-3.3	1.2	4.2	0.1
CC(C)(C)Cc1c(-c2ccc(F)cc2)nc2ccc(Br)cn12	20.8*	-15.2	0.7	-3.4
SMILES	UHRF1 binding	TDP2 inh	LEDGF integ inh	MBD2 DNA inh
COC(=O)c1ccc(N)cc1O	-2.2	3.8	0.2	0.4
CCSc1nnc(NC(=O)c2ccccc2C)s1	23.8*	-5.8	0.5	-0.1
CC1(C(O)(C#CC[N+]2(C)CCCCC2)c2ccccc2)CCCC1 (stereo not given)	3.9	2.4	-1.4	5.3
CC(=O)c1c(C)n(-c2ccccc2)c2ccc(OCC(O)CN3CCOCC3)cc12 (stereo not given)	83.2*	-0.9	-3.6	0.1
Cc1ccc(S(=O)(=O)NCc2ccccn2)cc1C	23.0*	4.5	0.0	3.0
Cc1sc2ncnc(N(C)Cc3cccs3)c2c1C	1.6	-14.2	-0.4	2.3
CC(SC(=S)N1CCCC1)C(=O)O (stereo not given)	24.3*	1.7	0.3	3.1
Cc1ccc(CC(=O)N(Cc2ccccc2)c2ccccn2)cc1	0.6	-5.7	-0.4	2.4
COc1ccc(/C([O-])=C(/C(=S)Nc2ccc(C)c(C)c2)n2c[n+](C)c3ccccc32)cc1OC	26.4*	-0.9	1.6	3.8
O=[N+]([O-])c1ccc(NCCN2CCOCC2)c([N+](=O)[O-])c1	-6.4	-1.6	-3.0	-9.0
CC1(C)CC(=O)C/C(=N/NC(=O)C2CCN(S(=O)(=O)c3cccs3)CC2)C1	-0.1	2.7	-0.5	0.5
COc1ccc(NC(=O)NC(C)(C(F)(F)F)C(F)(F)F)cc1	1.0	4.2	4.3	-4.5
C=CCOc1ccc(C(=O)N(Cc2ccc(N(C)C)cc2)C2CCS(=O)(=O)C2)cc1 (stereo not given)	63.0*	2.8	-2.9	1.6
CCOC(=O)N1CCN(C(=O)CCNS(=O)(=O)c2ccccc2)CC1	21.6*	-4.6	0.0	0.9
Cc1ccc(N2CC(C(=O)OCC(=O)Nc3ccc(Cl)cc3)CC2=O)cc1 (stereo not given)	0.8	4.8	-0.4	-3.5
CC(=O)Nc1cccc(C(=O)OCCCOc2ccc(F)cc2)c1	-0.8	0.9	-6.1	2.1
Clc1ccccc1Cc1noc(CN2CCN3CCCC3C2)n1 (stereo not given)	28.9*	-2.8	1.6	3.8
O=C(NCCc1csc(-c2cccnc2)n1)c1cccc(Cl)c1	-0.5	1.8	-0.4	1.1
O=C(Nc1c2c(nn1-c1ccc(F)cc1)CS(=O)(=O)C2)c1ccc2c(c1)OCO2	2.6	-7.2	-0.5	-2.2
C[C@@H](NC(=O)CN1C(=O)c2ccccc2S1(=O)=O)c1ccccc1	4.4	-1.8	-0.3	4.3
Cc1cc(C(=O)OCC(=O)NC2CC2)ccc1[N+](=O)[O-]	80.3*	7.0	-2.2	3.7
COc1ccc(S(=O)(=O)NCc2ccccn2)cc1NC(=O)c1ccccc1	35.5*	0.3	3.1	11.2
Cc1ccccc1NC(=O)COc1ccc2oc(=O)cc(C)c2c1	3.4	-1.2	-1.8	-2.3
O=C1NC(=S)/C(=C\c2ccc(-c3ccccc3Cl)o2)S1	-0.4	0.6	4.8	-0.2
O=C(CCn1c(=O)c2ccccc2n(Cc2cccc([N+](=O)[O-])c2)c1=O)N1CCc2ccccc2C1	-0.4	3.7	1.3	0.2
Cc1ccc(NS(=O)(=O)c2c(C)[nH]c(=O)[nH]c2=O)cc1F	5.5	-11.4	0.1	-0.6
CC(=O)Nc1nnc(S(=O)(=O)N2CCN(c3ccc(Cl)cc3[N+](=O)[O-])CC2)s1	0.7	1.4	-0.5	0.9
COc1cccc(S(=O)(=O)N(C)C[C@H]2OCc3cnnn3CCCC(=O)N([C@@H](C)CO)C[C@H]2C)c1	22.0*	6.2	-0.6	9.7
COc1ccccc1Nc1ccc(C(=O)NC2CCCCC2)cn1	26.9*	-9.6	-2.2	-1.6

Source: PubChem BioAssay (The Scripps Research Institute Molecular Screening Center)
